TRPC4 block: inhibitors of mouse TRPC4 channel. B-score at 10 µM. 300,000 tested, 0.39% active. HEK293 TRPC4beta/mu-opioid, DAMGO-evoked Fluo4 calcium flux; stronger effect = lower value. Q9QUQ5. AID 2247;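 active = B-score over 3 SD under the library average, no early fluorescence shift, positive overall ratio signal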
Target sequence (Q9QUQ5 whole entry, looked up): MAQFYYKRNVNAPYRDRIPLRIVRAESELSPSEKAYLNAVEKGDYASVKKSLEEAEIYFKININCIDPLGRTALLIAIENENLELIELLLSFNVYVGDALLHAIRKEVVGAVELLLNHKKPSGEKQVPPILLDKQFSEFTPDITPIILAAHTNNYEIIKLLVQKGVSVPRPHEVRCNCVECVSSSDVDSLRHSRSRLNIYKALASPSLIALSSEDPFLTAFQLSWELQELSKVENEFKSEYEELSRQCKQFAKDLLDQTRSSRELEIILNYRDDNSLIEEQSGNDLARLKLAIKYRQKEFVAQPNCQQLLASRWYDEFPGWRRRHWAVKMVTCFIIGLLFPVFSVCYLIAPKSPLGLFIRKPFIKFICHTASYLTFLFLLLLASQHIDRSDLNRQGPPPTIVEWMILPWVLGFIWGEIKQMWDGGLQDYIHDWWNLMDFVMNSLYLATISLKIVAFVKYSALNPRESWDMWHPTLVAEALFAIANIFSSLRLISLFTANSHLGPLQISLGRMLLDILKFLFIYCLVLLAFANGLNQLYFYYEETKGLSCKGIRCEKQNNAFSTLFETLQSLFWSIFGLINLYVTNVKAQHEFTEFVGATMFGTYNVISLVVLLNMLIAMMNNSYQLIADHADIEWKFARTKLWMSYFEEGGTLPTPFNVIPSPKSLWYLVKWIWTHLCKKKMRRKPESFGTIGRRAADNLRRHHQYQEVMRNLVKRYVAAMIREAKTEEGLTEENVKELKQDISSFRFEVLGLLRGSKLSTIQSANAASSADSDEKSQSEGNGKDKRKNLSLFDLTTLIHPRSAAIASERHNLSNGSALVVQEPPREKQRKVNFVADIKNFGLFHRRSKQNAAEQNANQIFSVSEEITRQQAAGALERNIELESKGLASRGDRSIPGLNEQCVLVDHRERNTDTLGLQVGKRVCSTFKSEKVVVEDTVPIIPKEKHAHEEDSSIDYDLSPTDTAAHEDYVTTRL
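material = TRPC4beta/mu-opioid receptor HEK293 cell line | probe or stimulus = sequential submaximal and maximal DAMGO stimulation | compound dosing = one concentration per compound | measured by = Fluo4 Ca2+ flux fluorescence | evaluation = integrated fluorescence ratio relative to baseline, converted to per-well B score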
TRPC6 act: mouse TRPC6 channel activation; 310,000 tested, 0.13% active; B-score at 10 µM; Q61143; HEK293-TRPC6 membrane potential dye fluorescence; stronger effect = higher value;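 active = B-score of the integrated fluorescence ratio above library mean plus 3 SD, and starting fluorescence ratio within library mean plus 5 SD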;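 note: higher score means more depolarization so channel activation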
TRPC6 inhibitor: mouse TRPC6 channel inhibition | Q61143 | HEK293-TRPC6, membrane potential dye, ACh-evoked depolarization; stronger effect = lower value | B-score at 10 µM | 310,000 tested, 1.1% active;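 active = B-score under library mean minus 3 SD, initial fluorescence not abnormally high, positive integrated signal ratio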;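 note: B-score derived from integrated fluorescence ratio over the kinetic read; more negative B-score means stronger inhibition of depolarization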
TRPC4 PAM: TRPC4 (mouse) allosteric potentiation; HEK293 TRPC4beta/mu-opioid, DAMGO EC20, Fluo-4 Ca2+ flux; stronger effect = higher value; B-score at 10 µM; 310,000 tested, 0.42% active; AID 2227;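 active = B-score of calcium response area above 5 SD of library B-scores, with initial fluorescence ratio within 5 SD of library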;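 note: B-score of integrated fluorescence ratio over time as area under calcium response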
TRPC4 agonist: activators of mouse TRPC4 channel. HEK293 TRPC4beta/mu-opioid, Fluo4 calcium fluorescence; stronger effect = higher value. AID 2237. Q9QUQ5. 310,000 tested, 0.49% active. B-score at 10 µM;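 active = B-score above 5 SD of library B-scores, and initial fluorescence ratio not above library mean plus 5 SD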;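 note: positive B-score marks a calcium rise read as TRPC4 activation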
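Incubation: 45 min room-temperature Fluo4 loading, 110 s read / System: HEK293 cells stably co-expressing mouse TRPC4beta and mu-opioid receptor / Signal: Fluo4 fluorescence, kinetic / Control set: buffer (low) and maximal DAMGO (high) / Measure: integrated baseline-normalised fluorescence ratio, converted to per-well B score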
TRPC4 sel inh 2: second check of whether TRPC6 inhibitors also affect mouse TRPC4. shares compounds with TRPC6 inhibitor. HEK293 TRPC4/MOR, membrane potential dye fluorescence; channel activated by saturating DAMGO dose. inhibition, % at 10 µM. 920 tested, 42% active;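 active = compounds whose fluorescence signal differed from control wells by over 3 SD, either direction, in both duplicate plates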
TRPC4 spec: tests whether TRPC6 inhibitors also affect mouse TRPC4; HEK293 TRPC4/mu-opioid, membrane potential fluorescence; shares compounds with TRPC6 inhibitor; activity change, negative = inhibition, % at 10 µM; 920 tested, 61% active; AID 2777;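 active = rise or fall in signal beyond 3 SD of buffer-only wells in both replicate plates, either sign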;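 note: integrated kinetic ratio of fluorescence range over baseline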
HEK293 MPD ctr 2-1: parental HEK293 nonspecific activity of TRPC6 inhibitors, second screen; shares compounds with TRPC6 inhibitor; signal change vs control, % at 10 µM; AID 2779; parental HEK293 membrane potential dye fluorescence; maximal acetylcholine challenge after compound addition; 920 tested, 31% active;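 active = membrane potential signal moving either way by over 3 SD of the maximum-effect control, in both duplicate plates, meaning non-specific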
HEK293 MPD ctr-1: parental HEK293 nonspecific activity of TRPC6 inhibitors; shares compounds with TRPC6 inhibitor; parental HEK293 membrane potential dye fluorescence; membrane potential signal change, % at 10 µM; 920 tested, 60% active; AID 2780;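 active = membrane potential signal shifting up or down by more than 3 SD of buffer-only wells, on both duplicate plates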
HEK293 MPD ctr-2: counter-screen for TRPC6 modulators: effect in parental HEK293 cells; shares compounds with TRPC6 inhibitor; membrane potential dye fluorescence; membrane potential signal change, % at 10 µM; 2,400 tested, 51% active;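 active = membrane potential signal moves up or down beyond 5 SD from buffer-only wells, on both duplicate plates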
HEK293 MPD ctr 2-2: second counter-screen for TRPC6 modulators: effect in parental HEK293 cells; membrane potential dye fluorescence; after compound, maximal acetylcholine stimulation; shares compounds with TRPC6 inhibitor; 2,400 tested, 14% active; inhibition, % at 10 µM;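 active = membrane potential signal drops by more than 5 SD from the mean control signal, in both duplicate plates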;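 note: plate controls were acetylcholine ECmax control wells for no effect and buffer only wells for full effect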
TRPC4/MOR mod: mouse TRPC4 off-target activity of TRPC6 modulators | AID 488927 | 2,400 tested, 69% active | HEK293 TRPC4/mu-opioid, membrane potential fluorescence | percent change from control (negative = decrease, positive = increase), % at 10 µM | shares compounds with TRPC6 inhibitor;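 active = membrane potential signal moved up or down beyond 5 SD of buffer control wells, in both duplicate plates, actives on both sides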;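 note: plate controls were assay buffer wells for no effect and DAMGO maximal-effect wells for full effect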
TRPC4/MOR inh 2: second check of whether TRPC6 modulators also affect mouse TRPC4. shares compounds with TRPC6 inhibitor. HEK293 TRPC4/mu-opioid, membrane potential dye fluorescence; stimulated with maximal-effect DAMGO. inhibition, % at 10 µM. 2,400 tested, 55% active. AID 488928;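 active = drop in membrane potential signal beyond 5 SD of the control wells in both duplicate plates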;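 note: TRPC4 counter screen for TRPC6 hits run under conditions tuned for TRPC6 not TRPC4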
TRPC6 inh conf: mouse TRPC6 inhibitor confirmation | inhibition, % at 10 µM | HEK293-TRPC6, membrane potential dye, ACh-evoked depolarization | AID 488960 | 3,300 tested, 43% active | shares compounds with TRPC6 inhibitor;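 active = fluorescence ratio falls more than 5 SD below the full-stimulation control mean, in both duplicate runs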;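 note: integrated fluorescence ratio of peak minus minimum over baseline after agonist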
TRPC6 act confirm: confirmation of mouse TRPC6 activators. 2,800 tested, 11% active. AID 488961. HEK293-TRPC6 membrane potential dye fluorescence, FDSS. shares compounds with TRPC6 inhibitor. activation, % at 10 µM;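 active = ratio signal rise beyond 5 SD above unstimulated control wells' mean, seen in both duplicate runs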;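 note: plate controls were buffer EC0 wells for no effect and acetylcholine ECmax response for full effect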
* marks the source's active call; other numbers are inactive results; i = inactive; / = no result shown. Shown are actives, neighbours in structure and some others; about 2.3% of the full set was active somewhere.

SMILES | TRPC4 block | TRPC6 act | TRPC6 inhibitor | TRPC4 PAM | TRPC4 agonist | TRPC6 inh conf | TRPC6 act confirm | others
O=C(Nc1ccccc1)NC1CCN(Cc2c(F)cccc2Cl)CC1 | i | i | i | i | i | / | /
O=C1C2CSCN2C(=O)CN1CCCN1CCN(C(c2ccccc2)c2ccccc2)CC1 (stereo not drawn) | i | i | -5.3* | i | i | 45%* | / | HEK293 MPD ctr-2=82%*;HEK293 MPD ctr 2-2=i;TRPC4/MOR mod=11%*;TRPC4/MOR inh 2=39%*
O=[N+]([O-])c1ccc(S(=O)(=O)N2CCN(C3CCN(Cc4ccccc4)CC3)CC2)cc1 | i | i | -5.9* | i | i | i | i | HEK293 MPD ctr-2=i;HEK293 MPD ctr 2-2=i;TRPC4/MOR mod=i;TRPC4/MOR inh 2=38%*
Clc1ccc(SCCCCN2CCNCC2)cc1 | i | i | -7.5* | 14* | i | i | i | TRPC4 sel inh 2=67%*;TRPC4 spec=i;HEK293 MPD ctr 2-1=i;HEK293 MPD ctr-1=2.5%*
COc1ccc2nc(C)c3c(c2c1)OC(C)C3 (stereo not drawn) | i | i | -7.5* | i | i | i | i | TRPC4 sel inh 2=i;TRPC4 spec=-17%*;HEK293 MPD ctr 2-1=18%*;HEK293 MPD ctr-1=-236%*
CCOC(=O)C1(CCOc2ccccc2)CCN(Cc2cccc(OC)c2)CC1 | i | i | i | i | i | / | /
Cc1ccc(S(=O)(=O)N(CC(O)CN2CCOCC2)c2cccc([N+](=O)[O-])c2)cc1 (stereo not drawn) | i | i | i | i | i | / | /
OC(CNCCC(c1ccccc1)c1ccccc1)COc1ccccc1 (stereo not drawn) | i | i | i | i | i | / | /
CCN(CC)c1cc(C)c2cc(NC(=O)c3ccccc3F)ccc2n1 | i | i | i | i | i | / | /
O=C(CNC(=O)c1ccc(Cl)c([N+](=O)[O-])c1)OC1CCCCC1=O (stereo not drawn) | i | i | i | i | i | / | /
O=C(C[n+]1ccc(Cc2ccccc2)cc1)Nc1ccc([N+](=O)[O-])cc1Cl | i | i | -7.6* | i | i | i | i | TRPC4 sel inh 2=i;TRPC4 spec=-27%*;HEK293 MPD ctr 2-1=i;HEK293 MPD ctr-1=-334%*
Cc1cccc(-n2ncc3c2CCCC3NC(=O)CCCN2CCCCC2=O)c1C (stereo not drawn) | i | i | i | i | i | / | /
CCOc1cc(C(=O)O/N=C(\N)c2ccccn2)cc(OCC)c1OCC | i | i | i | i | i | / | /
CCOc1ccc(S(=O)(=O)Nc2cc(Cl)ccc2O)cc1 | i | i | -5.3* | i | i | i | i | HEK293 MPD ctr-2=i;HEK293 MPD ctr 2-2=i;TRPC4/MOR mod=-16%*;TRPC4/MOR inh 2=i
Cc1ccc2c(c1)c1c3n2CCN=C3CCC1 | i | i | -5* | i | i | i | i | HEK293 MPD ctr-2=-171%*;HEK293 MPD ctr 2-2=i;TRPC4/MOR mod=-28%*;TRPC4/MOR inh 2=49%*
CC(C)N(CC#CCC(O)(c1ccccc1)c1ccccc1)C(C)C | i | i | i | i | i | / | /
CCOC(=O)c1ccc(NC(=O)Oc2cc(C)c(Cl)cc2C(C)C)cc1 | i | i | -9.9* | i | i | i | i | HEK293 MPD ctr-2=126%*;HEK293 MPD ctr 2-2=i;TRPC4/MOR mod=13%*;TRPC4/MOR inh 2=31%*
COc1ccccc1Nc1nnc(SCC(=O)N2CCCC2)s1 | i | i | i | i | i | / | /
O=c1nc(-c2ccccc2)cc(-c2ccccc2)[nH]1 | i | i | i | i | i | / | /
CCN1C(=O)/C(=C/C=C2/Sc3ccccc3N2CCO)SC1=S | i | i | i | i | i | / | /
CCN(CC)C(=O)c1sc2nc(-c3ccncc3)[nH]c(=O)c2c1C | i | i | i | i | i | / | /
Cc1cc(NC(=O)CSCC(=O)OC(C)C(=O)N(C)Cc2ccccc2)no1 (stereo not drawn) | i | i | i | i | i | / | /
CC(C)c1ccc(S(=O)(=O)/N=C2\C=C(NS(=O)(=O)c3ccccc3)C(=O)c3ccccc32)cc1 | -13* | i | -5.3* | i | i | 68%* | i | HEK293 MPD ctr-2=-170%*;HEK293 MPD ctr 2-2=64%*;TRPC4/MOR mod=-30%*;TRPC4/MOR inh 2=80%*
CN(Cc1nc(Cc2cccc(F)c2)no1)CC1CCOCC1 | i | i | i | i | i | / | /
O=C(c1cccc(C(F)(F)F)c1)C1CCCN(C(=O)CN2CCOC2=O)C1 (stereo not drawn) | i | i | i | i | i | / | /
SMILES | TRPC4 block | TRPC6 act | TRPC6 inhibitor | TRPC4 PAM | TRPC4 agonist | TRPC6 inh conf | TRPC6 act confirm | others
Cn1c(=O)cc2c3c(c(N4CCCCC4)ccc31)C(=O)c1ccccc1-2 | i | i | -5.1* | i | i | 39%* | i | HEK293 MPD ctr-2=-182%*;HEK293 MPD ctr 2-2=i;TRPC4/MOR mod=-42%*;TRPC4/MOR inh 2=54%*
CC(=O)N1c2ccc(S(=O)(=O)N3CCCC3)cc2CC1C(=O)NC(C)C (stereo not drawn) | i | i | i | i | i | / | /
O=C1c2ccccc2C(=O)c2c1ccc1c(=O)n(C3CCCCC3)[nH]c21 | i | i | -5.1* | i | i | i | i | HEK293 MPD ctr-2=-94%*;HEK293 MPD ctr 2-2=i;TRPC4/MOR mod=-20%*;TRPC4/MOR inh 2=i
CC(c1ccncc1)C(C)c1ccncc1 (stereo not drawn) | i | i | i | i | i | / | /
COc1ccc(S(=O)(=O)N2CCCCCC2)cc1NC(=O)c1ccccc1 | i | i | i | i | i | / | /
Cc1sc2c3ccsc3ccc2[n+]1C | i | i | -8.6* | i | i | 68%* | i | HEK293 MPD ctr-2=-292%*;HEK293 MPD ctr 2-2=71%*;TRPC4/MOR mod=-50%*;TRPC4/MOR inh 2=58%*

Screening data (PubChem)
